The results in this text go back to paper PMC12824664 (Blood, 2025).

Test [1] has as its target wild type BTK (Homo sapiens, UniProt Q06187). The experiment in a line: biochemical. It counts as binding. To be noted: read-out: residence time t1/2.
Test [2] concerns relapsed/refractory chronic lymphocytic leukemia. Put plainly: Phase 1/2 BRUIN trial, pirtobrutinib monotherapy, response per iwCLL 2018. It counts as in vivo, human. The procedure, abridged: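 Relapsed/refractory CLL patients pretreated with covalent BTK inhibitors received test compound monotherapy in a multicenter phase 1/2 trial. Response followed iwCLL 2018 criteria, with data cutoff 5 May 2023. ORR was the proportion with best response of partial response with lymphocytosis or better, with 2-sided 95% CI from the exact binomial. PBMCs at baseline and progression underwent targeted NGS; a more sensitive assay had 0.5% VAF LoD.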

Test [3] concerns BTK mutants with kinase activity (Y545N, V416L, T474I, C481S+T474I) in Ramos BTK KO cells. It is filed as cell-based. The conditions noted are these: variants with kinase activity vs wild type.

Chain of wild type BTK (Q06187 whole entry): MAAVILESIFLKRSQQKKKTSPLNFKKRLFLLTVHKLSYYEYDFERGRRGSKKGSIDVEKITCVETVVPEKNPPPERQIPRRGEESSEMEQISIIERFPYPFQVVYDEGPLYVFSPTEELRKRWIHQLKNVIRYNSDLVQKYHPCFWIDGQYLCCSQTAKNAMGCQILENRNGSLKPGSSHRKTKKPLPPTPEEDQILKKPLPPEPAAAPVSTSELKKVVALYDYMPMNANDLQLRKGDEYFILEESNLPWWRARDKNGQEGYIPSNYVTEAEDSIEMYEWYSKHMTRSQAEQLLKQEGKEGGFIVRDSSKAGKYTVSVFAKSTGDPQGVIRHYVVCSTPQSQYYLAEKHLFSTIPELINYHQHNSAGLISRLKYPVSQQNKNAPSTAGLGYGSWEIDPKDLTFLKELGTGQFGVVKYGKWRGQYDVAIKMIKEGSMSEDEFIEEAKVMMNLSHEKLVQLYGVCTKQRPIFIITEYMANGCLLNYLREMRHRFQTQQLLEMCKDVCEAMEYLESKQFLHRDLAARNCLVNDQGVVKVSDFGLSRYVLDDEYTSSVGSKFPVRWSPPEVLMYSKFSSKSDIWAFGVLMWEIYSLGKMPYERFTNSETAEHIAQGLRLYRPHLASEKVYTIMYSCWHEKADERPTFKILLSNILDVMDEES

With `COc1ccc(F)cc1C(=O)NCc1ccc(-c2nn([C@@H](C)C(F)(F)F)c(N)c2C(N)=O)cc1` [Pirtobrutinib], in test [1], the residence time was 336 min. In addition, the BOR result in test [2] (3 patients with detectable BTK L528W at baseline) is “partial response, stable disease, and PD”; in test [2] (6 patients with detectable BTK T474x at baseline), “PR (4), SD (1), and PD (1”. Moreover, the “Median PFS (95%CI)” value in test [2] (Patients with PD and longitudinal samples n=88) turned out to be 10.3 months. In test [2] (overall population, median follow-up of 29 months, 139 patients), the “patients who experienced PD on pirtobrutinib” value is listed as 57%. The “median PFS” value in test [2] (patients with baseline BTK T474x (standard and high sensitivity), 95% CI, 7.4-22.3) came out at 9.2 months. Moreover, the “sensitivity to inhibition in cellular BTK phosphorylation assays” value in test [3] was “less sensitive”.
